Test results reported in the array DNA melting data of Ke et al. (doi:10.1101/2024.01.08.574731).

Assays:
[1] = folding enthalpy; higher = less favourable; fluorescence melt of hairpins on a sequencing array, two-state fit; conditions: sodium 0.088 M
Procedure, shortened: (§1)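 Folding enthalpy and melting temperature come from bootstrapped two-state fits to Cy3 fluorescence of library hairpins carrying annealed Cy3 and quencher oligos on a sequenced MiSeq flow cell. Imaging was done in 50 mM Na-HEPES pH 8.0, 25 mM NaCl, stepping by 2.5 °C up to 60 °C, and signals were normalised to pre-quench Cy3 and to control constructs. Results of four replicates were combined by inverse variance, and fitted temperatures were raised by 9.35 °C to match UV melts.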

[2] = melting temperature; fluorescence melt of hairpins on a sequencing array, two-state fit, raised by 9.35 °C to match UV melts; conditions: sodium 0.088 M
Procedure, shortened: as §1

GCATAGTCGAAAGACTGC (((..(((....))))))
folding enthalpy [1]: -15.2 kcal/mol
Tm [2]: 43.1 °C

GTCACTCGAAAGAGCGAC (((.(((....))).)))
folding enthalpy [1]: -43.5 kcal/mol
Tm [2]: 51.5 °C

GAGTACCGAAAGGTCCTC (((.(((....))).)))
folding enthalpy [1]: -25.2 kcal/mol
Tm [2]: 45.3 °C

GCCGGAGGAAACCCCAGC ((.((.(....).)).))
folding enthalpy [1]: -6.86 kcal/mol
Tm [2]: 16.8 °C

GTCGTACGAAAGTATGAC (((.(((....))).)))
folding enthalpy [1]: -41.9 kcal/mol
Tm [2]: 54.3 °C

GATCGGTCACCCGATC ((((((....))))))
folding enthalpy [1]: -31.4 kcal/mol
Tm [2]: 56.4 °C

GATCATAGCCATGATC ((((((....))))))
folding enthalpy [1]: -44.5 kcal/mol
Tm [2]: 47.5 °C

GTGAGGGGAAACCTTCAC ((((.((....)).))))
folding enthalpy [1]: -28.8 kcal/mol
Tm [2]: 46 °C

GAGTGCGGAAACGCGTTC ((..(((....)))..))
folding enthalpy [1]: -13 kcal/mol
Tm [2]: 34.3 °C

GGAGCTCGAAAGAGATCC (((.(((....))).)))
folding enthalpy [1]: -44 kcal/mol
Tm [2]: 64 °C

GAACCCGGAAACAGGTTC (((((.(....).)))))
folding enthalpy [1]: -25.9 kcal/mol
Tm [2]: 40 °C

CGATGCGGAAACGCTCG (((.(((....))))))
folding enthalpy [1]: -28.4 kcal/mol
Tm [2]: 50 °C

GGTCTCGGAAACGAGATC (.(((((....))))).)
folding enthalpy [1]: -38.2 kcal/mol
Tm [2]: 52.1 °C

GTACACCGAAAGGTCTAC (((.(((....))).)))
folding enthalpy [1]: -15.3 kcal/mol
Tm [2]: 30.9 °C

GCGTCCGGAAACAGACGC (((((.(....).)))))
folding enthalpy [1]: -36.1 kcal/mol
Tm [2]: 54 °C

GGATGGGGAAACTCGTCC (((.(.(....).).)))
folding enthalpy [1]: -25.2 kcal/mol
Tm [2]: 38.5 °C

GATCTAAATGTAGATC ((((((....))))))
folding enthalpy [1]: -26.8 kcal/mol
Tm [2]: 36.7 °C

GCTAAGCGAAAGCGGAGC (((..((....))..)))
folding enthalpy [1]: -20.3 kcal/mol
Tm [2]: 57.2 °C

GAACTGGGAAACCAGTTC (((((((....)))))))
folding enthalpy [1]: -40.7 kcal/mol
Tm [2]: 61.7 °C

GTTTGCGAAAGCATTAAC ((((((....)))..)))
folding enthalpy [1]: -12.2 kcal/mol
Tm [2]: 27.3 °C

GATCTAACACTAGATC ((((((....))))))
folding enthalpy [1]: -24.6 kcal/mol
Tm [2]: 36.9 °C

GTTCTCCGAAAGGAAAC (((.(((....))))))
folding enthalpy [1]: -16 kcal/mol
Tm [2]: 35.8 °C

GGTTACGAAAGTATTACC ((((((....)))..)))
folding enthalpy [1]: -15.2 kcal/mol
Tm [2]: 29.6 °C

GGTCTCGAAAGAGAAACC ((((((....)))..)))
folding enthalpy [1]: -21.5 kcal/mol
Tm [2]: 34.7 °C

GATCCCCCGGGGATC ((((((...))))))
folding enthalpy [1]: -31.5 kcal/mol
Tm [2]: 64.8 °C

GCCTTGCGAAAGCTACGC ((.(.((....)).).))
folding enthalpy [1]: -10.2 kcal/mol
Tm [2]: 46.3 °C

GATCTTCCTTAAGATC ((((((....))))))
folding enthalpy [1]: -27.8 kcal/mol
Tm [2]: 42.1 °C

GACAAGGGAAACCTTGCC (.(((((....))))).)
folding enthalpy [1]: -14.8 kcal/mol
Tm [2]: 42 °C

GATCTAGAGTTAGATC ((((((....))))))
folding enthalpy [1]: -24 kcal/mol
Tm [2]: 37.7 °C

GCAAAAGCGAAAGCTTGC (((..(((....))))))
folding enthalpy [1]: -18.3 kcal/mol
Tm [2]: 51.4 °C

GGCAGCGAAAGCTACGCC ((((((....)))..)))
folding enthalpy [1]: -20.5 kcal/mol
Tm [2]: 53.5 °C

GGAGCGCCGAAAGGCTCC (((..(((....))))))
folding enthalpy [1]: -14.7 kcal/mol
Tm [2]: 44.2 °C

GATCGTTATAACGATC ((((((....))))))
folding enthalpy [1]: -40.1 kcal/mol
Tm [2]: 56.7 °C

GACGCAGGAAACTGCGCC (.(((((....))))).)
folding enthalpy [1]: -13.5 kcal/mol
Tm [2]: 50.2 °C

GATGTTCCGAAAGGAATC (((..(((....))))))
folding enthalpy [1]: -13.2 kcal/mol
Tm [2]: 32.4 °C

GGCAAGGGAAACCTTACC ((.((((....)))).))
folding enthalpy [1]: -29.2 kcal/mol
Tm [2]: 37.4 °C

GCTTAGCGAAAGCGACGC ((.(.((....)).).))
folding enthalpy [1]: -18.2 kcal/mol
Tm [2]: 53.2 °C

GGACCCGAAAGGGCTTCC ((((((....)))..)))
folding enthalpy [1]: -17 kcal/mol
Tm [2]: 40.6 °C
